Results as given in the EternaBench riboswitch data.

Test system: MS2 coat protein
Experiment: apparent Kd, MS2 coat protein; higher = weaker binding; RNA-MaP array; FMN 200 µM where present
How it was run: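 Apparent Kd: the median of filtered binding-curve fits from single clusters. Designs were transcribed on Illumina sequencing-chip clusters by stalled E. coli RNA polymerase and titrated with SNAP-549-labelled MS2 coat protein from 0.7 or 1.5 nM, doubling to 3 µM, in 100 mM Tris-HCl pH 7.5, 80 mM KCl, 4 mM MgCl2, BSA, DTT, yeast tRNA and Tween-20. Each series ran without and then with constant ligand, and green signal was normalised to red-channel RNA signal and control-cluster median Fmax.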

[1] = designed as: ON switch for flavin mononucleotide, no ligand
[2] = ligand present: flavin mononucleotide, designed as: ON switch for flavin mononucleotide
[3] = designed as: OFF switch for flavin mononucleotide, no ligand
[4] = ligand present: flavin mononucleotide, designed as: OFF switch for flavin mononucleotide

Sequence | apparent Kd [1] | apparent Kd [2] | apparent Kd [3] | apparent Kd [4]
UUCGCUAAGGUGUAGCGAGACAUGCAAGAAGGGUGAAGAACAUGAGGAUCACCCAUGUAGACGGUACAGGAUAUUGAUUGACGA | 0.128 µM | 0.0893 µM |  | 
UUCGUGCAGCAUUGCUGUACGCGUACAUGAGGAUCACCCAUGUAGGAUAUGGUAGGCAAAGCUUACUAGAAGGAUAUAGUGAUC |  |  | 0.109 µM | 0.114 µM
UUCUUACAUGAGGAUCACCCAUGUCAGGAUAUCUCCUCACUGCGCUUGCGCAGUGAAUAGAGAAGGGACAGGCU |  |  | 0.0513 µM | 0.0438 µM
UUCUUCAGGUCAGGAUAUGCACAAGUUCAACGAGCAGAAGGGACAUGAGGAUCACCCAUGUAAAGGGCACCGGCUAACGUUCGA |  |  | 0.258 µM | 0.182 µM
UUGAAUCGAAACAUGAGGAUCACCCAUGUGUCGUAGGUAGCAUAGGAUAUGUACAUACUGUUGGGAUAGAAGGAUGAUGAUGCU | 0.00862 µM | 0.00747 µM |  | 
UUGAAUUUAAACAUGAGGAUCACCCAUGUGUCAUAGUUGAUAUAGGAUAUGUUUAUACUUUGAAAGCAGAAGGAUGACGAUACU | 0.0189 µM | 0.0152 µM |  | 
UUGAGGUCAGGAUAUGCAUGGCGGGACUUGCGUCGUGGCGUGGAGAAGGGACAUGAGGAUCACCCAUGUGGAGA |  |  | 0.0835 µM | 0.0816 µM
UUGAGUUAGCAGGAUAUGGGCAGCAGGAUGCUUCCAGAAGGGCUGACAUGAGGAUCACCCAUGUUCCCAUGCUU |  |  | 0.0477 µM | 0.0636 µM
UUGAUUAUACAAGGAUAUCAAUUGUAUACAAGUCUUACAUGAGGAUCACCCAUGUUAAAUUUUUUUGAGAAGGUGUGUUUUCAG | 0.0322 µM | 0.0295 µM |  | 
UUGCCCGCCGGAGGAUAUCUACUCUGUGGUGCACUGCGUUUGCAAUACAUGAGGAUCACCCAUGUAGAGAAGGCCGAGGGCACA |  |  | 0.318 µM | 0.0483 µM
UUGCCUCAGAACAUGAGGAUCACCCAUGUGCUGCGGGCAACGUAGGAUAUGACGGUAUGAUACCGUCAGAAGGAUGAUGGUACC | 0.00562 µM | 0.00525 µM |  | 
UUGCCUCAGAACAUGAGGAUCACCCAUGUGCUGCGGGCAACGUAGGAUAUGAUGGUAUUAUACCGUCAGAAGGAUGAUGGUACU | 0.00559 µM | 0.0052 µM |  | 
UUGCGGUAGGAGAAGGACAGAGGCUUAAUUACAUACAUGAGGAUCACCCAUGUAGGAUAUCCUACCUAACGCGGACUCCUCCUG |  |  | 0.00682 µM | 0.00725 µM
UUGCUACAUGAGGAUCACCCAUGUCAGGAUAUUGUGUAUAGCGUGGAAGCUCUGUCGAUAAGAAGGGACUGUCU |  |  | 0.0256 µM | 0.0233 µM
UUGGACGACGUAGGAUAUGUAGGAUAUUCCUACAUGAGGAUCACCCAUGUUGACAUGGAAGAAGGACAGAAGGACGAUGUCCAU | 0.261 µM | 0.00557 µM |  | 
UUGGACGUCGUAGGAUAUGUAGGAUAUUCCUACAUGAGGAUCACCCAUGUAGACAUGGAAGAAGGACAGAAGGACGAUGUCCAU | 0.0259 µM | 0.00479 µM |  | 
UUGGACGUCGUAGGAUAUGUAGGAUAUUCCUACAUGAGGAUCACCCAUGUUGAAAUGGAAGAAGGACAGAAGGACGAUGUCCAU | 0.0569 µM | 0.0118 µM |  | 
UUGGACGUCGUAGGAUAUGUAGGAUAUUCCUACAUGAGGAUCACCCAUGUUGACAUGGAAGAAGGACAGAAAGACGAUGUCCAU | 0.333 µM | 0.00663 µM |  | 
UUGGACGUCGUAGGAUAUGUAGGAUAUUCCUACAUGAGGAUCACCCAUGUUGACAUGGAAGAAGGACAGAAGGACGAAGUCCAU | 0.261 µM | 0.00454 µM |  | 
UUGGACGUCGUAGGAUAUGUAGGAUAUUCCUACAUGAGGAUCACCCAUGUUGACAUGGAAGAAGGACAGAAGGACGUUGUCCAU | 0.404 µM | 0.00574 µM |  | 
UUGGACGUCGUAGGAUAUGUAGGAUAUUCCUACAUGAGGAUCACCCAUGUUGACAUGGAAGAAGGACAGAAGGACUAUGUCCAU | 0.195 µM | 0.00853 µM |  | 
UUGGACGUCGUAGGAUAUGUAGGAUAUUCCUACAUGAGGAUCACCCAUGUUGACAUGGAAGAAGGACAGACGGACGAUGUCCAU | 0.337 µM | 0.00852 µM |  | 
UUGGACGUCGUAGGAUAUGUAGGAUAUUCCUACAUGAGGAUCACCCAUGUUGACAUGGGAGAAGGACAGAAGGACGAUGUCCAU | 0.0524 µM | 0.176 µM |  | 
UUGGACGUCGUAGGAUAUGUAGGAUAUUCCUACAUGAGGAUCACCCAUGUUGACUUGGAAGAAGGACAGAAGGACGAUGUCCAU | 0.022 µM | 0.00406 µM |  | 
UUGGACGUCGUAGGAUAUGUAGGAUAUUCCUACAUGAGGAUCACCCAUGUUGUCAUGGAAGAAGGACAGAAGGACGAUGUCCAU | 0.328 µM | 0.0049 µM |  | 
UUGGACGUCGUAGGAUAUGUAGGAUAUUCUUACAUGAGGAUCACCCAUGUUGACAUGGAAGAAGGACAGAAGGACGAUGUCCAU | 0.0567 µM | 0.0072 µM |  | 
UUGGACGUCGUAGGAUAUGUAGGUUAUUCCUACAUGAGGAUCACCCAUGUUGACAUGGAAGAAGGACAGAAGGACGAUGUCCAU | 0.184 µM | 0.00418 µM |  | 
UUGGACGUCGUAGGAUAUGUGGGAUAUUCCUACAUGAGGAUCACCCAUGUUGACAUGGAAGAAGGACAGAAGGACGAUGUCCAU | 0.0311 µM | 0.00552 µM |  | 

Sequence | apparent Kd [1] | apparent Kd [2] | apparent Kd [3] | apparent Kd [4]
UUGGAUGUUGAGGAUAUGCUGGUGUUUAUUAUAGCAGAAGGCGAUACAUGAGGAUCACCCAUGUUCAUGGCUUU |  |  | 0.0128 µM | 0.0152 µM
UUGGCAACGUAGAAGGGUGACAUGAGGAUCACCCAUGUGCCGAUAUAUCUCGAGAUAUGUCGGCCACAGGAUAUACGUGCCAUC | 0.0359 µM | 0.0352 µM |  | 
UUGGGUCGGGAGGAUAUUCGGGCCCAAGGGCUUGGAGAAGGCUCGACAUGAGGAUCACCCAUGUAAGUGUACUU |  |  | 0.0264 µM | 0.0733 µM
UUGGUAUUUGUAGGAUAUCUGUCGCCACCGUGUGGAGAAGGACGAACAUGAGGAUCACCCAUGUAUCAUGGUGUGGGCUUUCCU |  |  | 0.104 µM | 0.0997 µM
UUGGUAUUUGUAGGAUAUCUGUCGCCACCGUGUGGAGAAGGACGAACAUGAGGAUCACCCAUGUAUCAUGGUGUGGGCUUUGCU |  |  | 0.302 µM | 0.317 µM
UUGGUCGUCGUAGGAUAUGUAGGAUAUUCCUACAUGAGGAUCACCCAUGUUGACAUGGAAGAAGGACAGAAGGACGAUGUCCAU | 0.447 µM | 0.00571 µM |  | 
UUGGUUGUCGUAGGAUAUGUAGGAUAUUCCUACAUGAGGAUCACCCAUGUUCGCAUGGAAGAAGGACGGAAGGACGAUGACCAU | 0.317 µM | 0.109 µM |  | 
UUGUACUAGGGAGGAUAUGGGAAGAUACAUGAGGAUCACCCAUGUUUAAGAAUGCCGAGAGGCAACUAGAAGGCCCUAGUACCU | 0.473 µM | 0.0194 µM |  | 
UUGUGGGAGACAGGAUAUGUACGGAAGGUCCACGUACAUGAGGAUCACCCAUGUCCAGGCUUCAGACAGAAGGGUCACCAGGUG | 0.595 µM | 0.0454 µM |  | 
UUGUUCUGAGGAUAUACAUGAGGAUCACCCAUGUGUUUCAGCUAGGAGACUAGCGAAUGUAGAAGGCUGUUCUC |  |  | 0.0154 µM | 0.0158 µM
UUGUUGUAUGUAGGAUAUGCAUAUUAUUAUUGUGCAGAAGGACAUGAGGAUCACCCAUGUAUAUUAUUAUUAUAUAUUAUAUAU |  |  | 0.0353 µM | 0.0543 µM
UUGUUGUGAGGAUAUCCAAUAUAUGACAUGAGGAUCACCCAUGUUUCCACUCGUACCUCCGGAGAAGGCACUUGGU |  |  | 0.0355 µM | 0.0291 µM
UUUAAGUCAGGAUAUCGUUAAUUUAAUUAUUUAUUUUAAUUCGAGAAGGGACAUGAGGAUCACCCAUGUAAUUU |  |  | 0.0361 µM | 0.0559 µM
UUUAAUCGAAACAUGAGGAUCACCCAUGUGUUGUAAUUAACAUAGGAUAUUUGUAUACUUUUGUAAAAGAAGGAUGAUAAUACU | 0.0171 µM | 0.0136 µM |  | 
UUUACAUGAGGAUCACCCAUGUCUUGCAAGAUGAGUUCUGGUGAGGAUAUACAUGGUAAAGAACUGUAGAAGGCACUGGGUACA | 0.432 µM | 0.43 µM |  | 
UUUACUUACGAAGGAUAUGGUUACAUGAGGAUCACCCAUGUAUGUAUAUUGAUCUAGUAUUUUAACCAGAAGGUCGUGAUUUUU |  |  | 0.0344 µM | 0.0466 µM
UUUAGAUUCAGAGGAUAUUGAUGUUGUAUUUUACAAGAAGGCUGAUUGGUUUGAAUUGUUUUUUAACAUGAGGAUCACCCAUGU | 0.0285 µM | 0.0207 µM |  | 
UUUAGUUCAGGAUAUGUAGAUUUUAACAUGAGGAUCACCCAUGUAGAUCCUGAAUUAACUACAGAAGGGAACAUUC |  |  | 0.0171 µM | 0.0442 µM
UUUAUGAAGAUUCGUCAAUACAGUUAGGAUAUGAGAGACAUGAGGAUCACCCAUGUGCAUGUUGAUUAGAAGGAACAAUUAUCU |  |  | 0.0192 µM | 0.0169 µM
UUUAUGUCAGGAUAUACAUGAGGAUCACCCAUGUAUAUCUUAAAAUAUACAUGGGUAUGUAGAAGGGACCUCCU |  |  | 0.0865 µM | 0.0771 µM
UUUAUGUCAGGAUAUGAGUAGUAGAACAAUAGUACUACUACUCAGAAGGGACAUGAGGAUCACCCAUGUUCCUC |  |  | 0.0182 µM | 0.0988 µM
UUUAUUAAUUAAUAUAAUAAGAUCACAUGAGGAUCACCCAUGUAGGAUAUCAGCUCGAUUAGAGCUGAGAAGGACAUAAUUAUA |  |  | 0.0348 µM | 0.11 µM
UUUAUUUAGGCAGGAUAUACAUGUAUAUAUAUUUCUUUAUAUCUUAUUACAUGAGGAUCACCCAUGUAGAAGGGCCUUCUUAUC |  |  | 0.0301 µM | 0.0345 µM
UUUCCCUGUGUGAGGAUAUACUUGUUUGGGUUUUUGUAGAAGGCACAUGAGGAUCACCCAUGUAUUUUGUCGUG |  |  | 0.0431 µM | 0.111 µM
UUUGAAUAAGUGAGGAUAUACUGUUAGUAUUGAUUGUAGAAGGUACAUGAGGAUCACCCAUGUUUAGUAUUUAU |  |  | 0.0163 µM | 0.0159 µM
UUUGCAUUCCGAGGAUAUUCAUAUAAUGACUACACAUGAGGAUCACCCAUGUGGCGAUAGCCUAGGGAGAAGGCGGUUUGCUUU | 0.0203 µM | 0.0178 µM |  | 
UUUGCAUUCCGAGGAUAUUCAUUUAAUGACUUCACAUGAGGAUCACCCAUGUGGCGAUUGCGCCGGGAGAAGGCGGUUUGCUUU | 0.0247 µM | 0.024 µM |  | 
